The structures appear in SMILES notation.

Series [1] can be described thus: Drug metabolism in cynomolgus monkey liver microsomes assessed as formation of 3-(4-((6-methoxy-1-methyl-1H-benzo[d]imidazol-2-yl)methoxy)phenyl)-2-(methylthio)propanoic acid at 20 uM after 2 to 4 hrs by radio-HPLC/LC-MS/MS analysis in presence of NADPH-generating system/SAM and UDPGA/SAM. It counts as ADME, Macaca fascicularis. In general terms: Liver microsomes are vesicles of endoplasmic reticulum, rich in cytochrome P450 enzymes.

Series [2] in a line: Drug metabolism in human hepatocytes assessed as formation of (2S,3S,4S,5R,6R)-3,4,5-trihydroxy-6-(5-(4-((6-methoxy-1-methyl-1H-benzo[d]imidazol-2-yl)methoxy)benzyl)-2,4-dioxothiazolidin-3-yl)tetrahydro-2H-pyran-2-carboxylic acid at 30 uM after 3 hrs by radio-HPLC/LC-MS/MS analysis. It counts as ADME, cell-based, Hepatocyte.
Series [3] concerns Liver microsome. The series can be described thus: Drug metabolism in human liver microsomes assessed as formation of 3-(4-((6-methoxy-1-methyl-1H-benzo[d]imidazol-2-yl)methoxy)phenyl)-2-(methylsulfinyl)propanamide at 20 uM after 2 hrs by radio-HPLC/LC-MS/MS analysis in presence of NADPH-generating system/SAM. It counts as ADME.
Series [4] in a line: Drug metabolism in cynomolgus monkey liver microsomes assessed as formation of (2S,3S,4S,5R,6R)-6-((1-carboxy-2-(4-((6-methoxy-1-methyl-1H-benzo[d]imidazol-2-yl)methoxy)phenyl)ethylthio)carbonylamino)-3,4,5-trihydroxytetrahydro-2H-pyran-2-carboxylic acid at 20 uM after 4 hrs by radio-HPLC/LC-MS/MS analysis in presence of UDPGA and UDPGA/SAM. It counts as ADME, Macaca fascicularis.

Series [5] concerns Liver microsome. The series can be described thus: Drug metabolism in human liver microsomes assessed as formation of 5-(4-((6-hydroxy-1-methyl-1H-benzo[d]imidazol-2-yl)methoxy)benzyl)thiazolidine-2,4-dione at 20 uM after 2 hrs by radio-HPLC/LC-MS/MS analysis in presence of NADPH-generating system and NADPH-generating system/SAM. The series is classed as ADME.
A further series concerns the target T1, Cytochrome P450 2C8 (Homo sapiens, UniProt P10632).
T1 sequence (P10632 whole entry): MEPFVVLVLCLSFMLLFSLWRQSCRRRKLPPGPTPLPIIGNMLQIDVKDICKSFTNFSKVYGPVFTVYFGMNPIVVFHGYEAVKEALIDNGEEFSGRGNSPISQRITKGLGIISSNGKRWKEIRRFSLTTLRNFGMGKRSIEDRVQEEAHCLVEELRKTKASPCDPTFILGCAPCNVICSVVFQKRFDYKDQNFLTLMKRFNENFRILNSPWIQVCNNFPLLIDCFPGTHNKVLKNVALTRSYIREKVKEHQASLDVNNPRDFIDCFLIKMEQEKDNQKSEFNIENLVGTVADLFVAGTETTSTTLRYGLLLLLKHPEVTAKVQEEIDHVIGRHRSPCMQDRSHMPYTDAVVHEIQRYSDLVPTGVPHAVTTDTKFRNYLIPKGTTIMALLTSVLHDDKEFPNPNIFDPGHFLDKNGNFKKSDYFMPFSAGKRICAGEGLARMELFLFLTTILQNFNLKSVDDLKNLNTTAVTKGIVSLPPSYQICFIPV
As to the kind of experiment: Activity of human CYP2C8 expressed in microsomes isolated from baculovirus infected insect cell assessed as enzyme-mediated 5-(4-((6-hydroxy-1-methyl-1H-benzo[d]imidazol-2-yl)methoxy)benzyl)thiazolidine-2,4-dione formation at 20 uM after 2 hrs by radio-HPLC/LC-MS/MS analysis in presence of NADPH-generating system and NADPH-generating system/SAM. The series is classed as ADME. In short, it runs like this: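 Baculovirus/insect-cell microsomes expressing single human CYPs, 1 mg/ml protein, with 50 mM potassium phosphate (pH 7.4) or 100 mM Tris-HCl (pH 7.5). NADPH-generating system: 2 mM NADP⁺, 20 mM glucose 6-phosphate, 2 units/ml G6PDH, 10 mM MgCl₂. [¹⁴C]rivoglitazone at 20 μM, 2 h at 37°C with shaking. Control used insect-cell control supersomes. Stopped with acetonitrile; supernatant concentrated under nitrogen; metabolites analysed by radio-HPLC, LC-MS and LC-MS/MS.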

Series [6] has as its target T2, UDP-glucuronosyltransferase 2B7 (Homo sapiens, UniProt P16662).
T2 sequence (P16662 whole entry): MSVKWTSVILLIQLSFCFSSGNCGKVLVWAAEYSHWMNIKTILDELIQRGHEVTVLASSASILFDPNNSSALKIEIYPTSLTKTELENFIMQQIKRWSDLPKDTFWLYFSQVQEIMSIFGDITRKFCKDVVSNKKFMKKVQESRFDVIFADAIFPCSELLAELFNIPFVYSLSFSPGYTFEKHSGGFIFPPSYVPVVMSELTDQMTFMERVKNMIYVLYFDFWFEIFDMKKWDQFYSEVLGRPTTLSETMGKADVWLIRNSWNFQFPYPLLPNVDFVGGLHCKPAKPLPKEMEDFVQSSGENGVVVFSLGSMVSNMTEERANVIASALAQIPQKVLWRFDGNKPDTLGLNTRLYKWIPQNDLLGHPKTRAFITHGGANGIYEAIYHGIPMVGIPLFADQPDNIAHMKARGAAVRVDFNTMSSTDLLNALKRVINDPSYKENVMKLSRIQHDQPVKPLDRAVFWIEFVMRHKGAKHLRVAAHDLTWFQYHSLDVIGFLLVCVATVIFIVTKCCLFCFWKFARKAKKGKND
The series can be described thus: Activity of human UGT2B7 expressed in microsomes isolated from baculovirus infected insect cell assessed as enzyme-mediated 2-mercapto-3-(4-((6-methoxy-1-methyl-1H-benzo[d]imidazol-2-yl)methoxy)phenyl)propanamide formation at 20 uM after 4 hrs by radio-HPLC/LC-MS/MS analysis in presence of NADPH-generating system and NADPH-generating system/SAM in presence of UDPGA and UDPGA/SAM. It counts as ADME.

A further series deals with Cytochrome P450 2C19 (Homo sapiens, UniProt P33261). The series can be described thus: Activity of human CYP2C19 expressed in microsomes isolated from baculovirus infected insect cell assessed as enzyme-mediated 3-(4-((6-methoxy-1-methyl-1H-benzo[d]imidazol-2-yl)methoxy)phenyl)-2-(methylthio)propanamide formation at 20 uM after 2 hrs by radio-HPLC/LC-MS/MS analysis in presence of NADPH-generating system/SAM. It counts as ADME.
Sequence of Cytochrome P450 2C19 (P33261 whole entry): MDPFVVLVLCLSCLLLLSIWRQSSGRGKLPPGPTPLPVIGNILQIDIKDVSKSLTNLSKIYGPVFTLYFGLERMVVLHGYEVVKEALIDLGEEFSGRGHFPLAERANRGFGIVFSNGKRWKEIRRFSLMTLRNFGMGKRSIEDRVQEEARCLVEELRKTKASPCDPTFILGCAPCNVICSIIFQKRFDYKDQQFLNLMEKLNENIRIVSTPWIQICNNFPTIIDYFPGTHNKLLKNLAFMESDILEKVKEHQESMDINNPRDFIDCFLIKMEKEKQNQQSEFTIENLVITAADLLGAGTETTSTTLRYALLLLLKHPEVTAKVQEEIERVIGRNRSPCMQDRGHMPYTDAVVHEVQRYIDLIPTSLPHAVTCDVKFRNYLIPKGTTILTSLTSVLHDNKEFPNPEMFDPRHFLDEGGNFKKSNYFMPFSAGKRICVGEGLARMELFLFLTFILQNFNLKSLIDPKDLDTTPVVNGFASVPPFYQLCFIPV

The next series has as its target Cytochrome P450 2C9 (Homo sapiens, UniProt P11712). The series can be described thus: Activity of human CYP2C9 expressed in microsomes isolated from baculovirus infected insect cell assessed as enzyme-mediated 2-hydroxy-3-(4-((6-methoxy-1-methyl-1H-benzo[d]imidazol-2-yl)methoxy)phenyl)propanamide formation at 20 uM after 2 hrs by radio-HPLC/LC-MS/MS analysis in presence of NADPH-generating system and NADPH-generating system/SAM. The series is classed as ADME.

The test system of a further series is Hepatocyte. The series can be described thus: Drug level in human hepatocytes treated with [14C]-rivoglitazone at 30 uM after 3 hrs by radio-HPLC/LC-MS/MS analysis in presence of UDPGA, UDPGA/SAM and NADPH-generating system. It counts as ADME, cell-based.

Sequence of Cytochrome P450 2C9 (P11712 whole entry): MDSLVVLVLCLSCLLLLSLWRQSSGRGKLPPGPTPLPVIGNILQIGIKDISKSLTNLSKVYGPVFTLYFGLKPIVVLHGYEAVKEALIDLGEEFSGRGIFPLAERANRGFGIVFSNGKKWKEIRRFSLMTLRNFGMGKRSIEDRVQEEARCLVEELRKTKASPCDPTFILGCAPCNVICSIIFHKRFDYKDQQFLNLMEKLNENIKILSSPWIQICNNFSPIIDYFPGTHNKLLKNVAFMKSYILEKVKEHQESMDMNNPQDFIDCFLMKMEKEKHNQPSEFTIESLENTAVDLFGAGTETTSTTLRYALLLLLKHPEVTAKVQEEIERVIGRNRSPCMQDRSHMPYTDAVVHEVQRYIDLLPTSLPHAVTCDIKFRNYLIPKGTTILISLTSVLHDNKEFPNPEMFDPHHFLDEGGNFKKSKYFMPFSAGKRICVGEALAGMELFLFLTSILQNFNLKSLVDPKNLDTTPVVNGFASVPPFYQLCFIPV

For the compound `COc1ccc2nc(COc3ccc(C[14CH]4SC(=O)NC4=O)cc3)n(C)c2c1.Cl` (racemic), the Drug metabolism entry (in series [1]; in [2]; with Liver microsome [3]; in series [4]; in the series with Liver microsome [5]; at Cytochrome P450 2C8) was “metabolite_detected” each time. Also, the Drug metabolism entry in series [6] was “metabolite_not_detected”; on Cytochrome P450 2C19, “metabolite_not_detected”; at Cytochrome P450 2C9, “metabolite_detected”.

Turning to `COc1ccc2nc(COc3ccc(CC(S)C(=O)O)cc3)n(C)c2c1` (stereo not given), in the series on Hepatocyte, the Drug metabolism entry is “metabolite_not_detected”.
